Assay results gathered from unrelated publications.
Each line is one published result; the experiments were not run side by side.
Target: Ribosomal protein S6 kinase beta-1 (RPS6KB1, Homo sapiens, UniProt P23443)

CN(c1ncccc1CNc1nc(Nc2ccc3c(c2)CC(=O)N3)ncc1C(F)(F)F)S(C)(=O)=O has an inhibition of 26.4% (enzyme activity; inhibitor; 1 µM).
COc1cc2ncnc(Nc3ccc(Oc4ccccc4)cc3C)c2cc1OC has an inhibition of -2% (enzyme activity; inhibitor; 1 µM).
The remaining binding of COc1cc(-c2cn(C3CCc4c(F)cccc4N(CC(F)(F)F)C3=O)nn2)ccc1-n1cnc(C)c1 (centres unmarked) is reported as 100% (cell-free assay; competition with immobilised ligand; 1 µM).
CN(C)C1CCN(CC#Cc2nn(C3CCCC3)c3nc(NCc4ccccc4)ncc23)C1 (centres unmarked) gave an inhibition of 6% (enzyme activity; inhibitor; FRET; 0.1 µM).
CCN(CC)CCNC(=O)c1c(C)[nH]c(/C=C2\C(=O)Nc3ccc(F)cc32)c1C has an inhibition of 90% (enzyme activity; inhibitor; 10 µM).
CNC(=O)c1cc(Oc2ccc(NC(=O)Nc3ccc(Cl)c(C(F)(F)F)c3)cc2)ccn1 has a remaining signal of 91.4% (cell-free assay; 0.5 µM).
COc1cccc(CNC(=O)c2nc3scc(COCc4ccc(C(=O)O)cc4)c3c(=O)[nH]2)c1 gave a remaining binding of 96.1% (cell-free assay; competition with immobilised ligand; 1 µM).
Cc1ccc(-n2nc(C(C)(C)C)cc2NC(=O)Nc2ccc(OCCN3CCOCC3)c3ccccc23)cc1 gave an inhibition of 39% (enzyme activity; inhibitor; 10 µM).
COc1cc(/C=C/C(=O)CC(=O)/C=C/c2ccc(O)c(OC)c2)ccc1O gave an activity vs control of 46% (enzyme activity; inhibitor; 1 µM).
For COc1ccc(COc2ccc(Cc3cnc(N)nc3N)cc2OC)cc1, the remaining signal was 89.5% (cell-free assay; 0.5 µM).
Cc1ccc(NC(=O)c2ccc(C)c(C(F)(F)F)c2)cc1C#Cc1nn(C2CCC(O)CC2)c2ncnc(N)c12 (centres unmarked) gave a remaining signal of 33% (cell-free assay; 10 µM).
CC/C(=N\NC(=O)NCc1cccc(O)c1)c1ccc(O)c(C)c1O gave an inhibition of 77.8% (enzyme activity; inhibitor; 0.1 µM).
CN([C@@H]1CCc2c(CC(=O)O)c3ccccc3n2C1)S(=O)(=O)c1ccc(F)cc1 has a remaining binding of 100% (cell-free assay; competition with immobilised ligand; 1 µM).
Cc1ccc(C(=O)NCc2ccsc2)cc1C#Cc1cn(C(C)C)c2ncnc(N)c12 has an activity vs control of 92% (enzyme activity; inhibitor; 1 µM).
CSc1cccnc1N1CCN(Cc2nc3ccccc3[nH]2)CC1 gave a remaining binding of 87% (cell-free assay; competition with immobilised ligand; 1 µM).
With Cn1cncc1C1=CN(c2ncnc3[nH]cnc23)CCS1 the inhibition was 14% (enzyme activity; inhibitor; radiometric; 50 nM).
O=C(NCCCC1CCCCC1)c1ccc(CNC(=O)c2cnn(-c3ccccc3)c2C(F)(F)F)cc1 has a remaining binding of 96% (cell-free assay; competition with immobilised ligand; 0.1 µM).
O=C1NC(=O)c2cc(Nc3ccc(F)cc3)c(Nc3ccc(F)cc3)cc21 gave a remaining signal of 95.5% (cell-free assay; 0.5 µM).
For c1ccc(N2CCN(Cc3nc4ccccc4[nH]3)CC2)nc1, the remaining binding was 97% (binding; competition with immobilised ligand; 1 µM).
CCCS(=O)(=O)Nc1ccc(F)c(C(=O)c2c[nH]c3ncc(-c4ccc(Cl)cc4)cc23)c1F gave an inhibition of less than 10% (enzyme activity; inhibitor; 1 µM).
